{"data": "Experimental data from different studies", "target": "SRSF protein kinase 1 (SRPK1, Homo sapiens, UniProt Q96SB4)"}
{"Compound": "O=c1[nH]c2ccccc2n1C1CCN(Cc2ccc(-c3[nH]c4cc5ncnc5cc4nc3-c3ccccc3)cc2)CC1", "effect on": "cell-free assay", "concentration": "0.5 µM", "measurement": "remaining signal", "value": "106%"}
{"Compound": "Cn1cc(-c2cccc(N3CCc4c(sc5c4CC(C)(C)C5)C3=O)c2CO)cc(Nc2ccncn2)c1=O", "effect on": "enzyme activity", "action": "inhibitor", "concentration": "1 µM", "measurement": "inhibition", "value": "5%"}
{"Compound": "C#Cc1n[nH]c2c(-c3cn([C@@H](C)c4ccccn4)c(=O)[nH]c3=O)cc(F)cc12", "effect on": "enzyme activity", "action": "inhibitor", "concentration": "0.1 µM", "measurement": "inhibition", "value": "3.3%"}
{"Compound": "CC(C)(C)c1cc(C=C(C#N)C#N)cc(Br)c1O", "effect on": "enzyme activity", "action": "inhibitor", "concentration": "0.5 µM", "measurement": "remaining activity", "value": "101%"}
{"Compound": "C#Cc1n[nH]c2c(-c3cn([C@@H](C)c4ccccc4)c(=O)[nH]c3=O)cc(F)cc12", "effect on": "enzyme activity", "action": "inhibitor", "concentration": "0.1 µM", "measurement": "inhibition", "value": "3.1%"}
{"Compound": "Cc1nn(C)cc1-c1nc2c(N3CCN(Cc4ccc(Cl)cc4)CC3)c(Cl)cnc2[nH]1", "effect on": "binding", "method": "competition with immobilised ligand", "concentration": "1 µM", "measurement": "remaining binding", "value": "7.8%"}
{"Compound": "Cn1cncc1[C@](O)(COc1ccc(C#N)cc1-c1ccc(OC(F)(F)F)cc1)c1ccc(C#N)cc1", "effect on": "cell-free assay", "method": "competition with immobilised ligand", "concentration": "1 µM", "measurement": "remaining binding", "value": "70%"}
{"Compound": "COc1cc(Nc2ncc(F)c(Nc3ccc4c(n3)NC(=O)C(C)(C)O4)n2)cc(OC)c1OC", "effect on": "binding", "concentration": "10 µM", "measurement": "inhibition", "value": "87%"}
{"Compound": "COc1ncccc1-c1cnn2ccc(N3CCN(C(=O)OC(C)C)CC3)nc12", "effect on": "binding", "method": "competition with immobilised ligand", "concentration": "1 µM", "measurement": "remaining binding", "value": "19%"}
{"Compound": "Cn1cc(-c2cc(F)cc(N3CCn4c(cc5c4CCCC5)C3=O)c2CO)cc(Nc2ccc(N3CCN(C4COC4)CC3)cn2)c1=O", "effect on": "enzyme activity", "action": "inhibitor", "concentration": "0.1 µM", "measurement": "inhibition", "value": "14%"}
